According to ChEMBL document CHEMBL4033639, “Synthesis, biochemical evaluation, and molecular modeling studies of aryl and arylalkyl di-n-butyl phosphates, effective butyrylcholinesterase inhibitors” (Bioorg Med Chem, 2017):

Legend:
[1] = molecular target: Cholinesterase (Equus caballus) (UniProt P81908); assay: Inhibition of horse serum BChE at 500 uM using butyrylthiocholine as substrate by spectrophotometry relative to control
Method in brief: (§1)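 Ellman method at 25 °C: 100 mM sodium phosphate pH 7.5, 1 mM MgCl2, 0.2 mM DTNB, BSA, 100 µM butyrylthiocholine, 2% methanol. Inhibitor 500 µM final; reaction started with equine serum BChE (10 nM final); initial rates at 412 nm. Rate divided by 2% methanol no-inhibitor control; at least three determinations with independently prepared inhibitor solutions, averaged.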

Cholinesterase = Cholinesterase (Equus caballus, UniProt P81908); assay: Inhibition of horse serum BChE using butyrylthiocholine as substrate by spectrophotometry
Method in brief: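 Initial rates monitored continuously at 412 nm (ε 14,150 M-1 cm-1), background from no-enzyme reaction. KI from dependence of observed rate constant on inhibitor concentration (typically twelve); at least three determinations averaged.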

[2] = molecular target: Acetylcholinesterase (Electrophorus electricus) (UniProt O42275); assay: Inhibition of electric eel AChE at 500 uM using acetylthiocholine as substrate by spectrophotometry relative to control
Method in brief: as §1, with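 “acetylthiocholine,” for “butyrylthiocholine,”, “AChE” for “equine serum BChE”, “rates monitored” for “rates”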

Bos taurus = species: Bos taurus; assay: Inhibition of bovine pancreas alpha-chymotrypsin using N-benzoyl-l-tyrosine ethyl ester as substrate by spectrophotometry relative to control
Method in brief: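 Enzyme (fresh 5 units/mL stock in ice-cold 1 mM HCl) added to start; initial rates read continuously at 256 nm, no-enzyme background subtracted. Rate with compound divided by control rate; at least two determinations with independently prepared inhibitor solutions, averaged.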

[3] = molecular target: Cholinesterase (Equus caballus) (UniProt P81908); assay: Reversible inhibition of horse serum BChE at Ki using 25 mM of butyrylthiocholine as substrate preincubated for 1 min followed by substrate addition by spectrophotometry relative to control

Sequence of Cholinesterase (Equus caballus) (P81908 whole entry): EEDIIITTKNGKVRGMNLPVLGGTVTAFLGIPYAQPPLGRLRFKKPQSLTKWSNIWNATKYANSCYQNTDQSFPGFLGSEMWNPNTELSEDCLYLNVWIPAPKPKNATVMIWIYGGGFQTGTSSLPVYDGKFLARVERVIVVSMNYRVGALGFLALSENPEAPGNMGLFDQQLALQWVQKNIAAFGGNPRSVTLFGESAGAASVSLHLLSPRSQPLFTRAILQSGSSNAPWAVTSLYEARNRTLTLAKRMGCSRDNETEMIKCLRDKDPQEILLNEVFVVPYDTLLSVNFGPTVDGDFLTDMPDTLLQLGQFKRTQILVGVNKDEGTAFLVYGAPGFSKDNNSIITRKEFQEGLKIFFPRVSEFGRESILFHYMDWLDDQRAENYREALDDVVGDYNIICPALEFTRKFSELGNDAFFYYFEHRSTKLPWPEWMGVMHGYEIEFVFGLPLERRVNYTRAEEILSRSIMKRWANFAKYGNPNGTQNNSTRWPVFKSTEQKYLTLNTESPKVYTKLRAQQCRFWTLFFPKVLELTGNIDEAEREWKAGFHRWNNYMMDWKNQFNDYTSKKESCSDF
Sequence of Cholinesterase (P81908 whole entry): as above
Sequence of Acetylcholinesterase (Electrophorus electricus) (O42275 24-633 limits assumed): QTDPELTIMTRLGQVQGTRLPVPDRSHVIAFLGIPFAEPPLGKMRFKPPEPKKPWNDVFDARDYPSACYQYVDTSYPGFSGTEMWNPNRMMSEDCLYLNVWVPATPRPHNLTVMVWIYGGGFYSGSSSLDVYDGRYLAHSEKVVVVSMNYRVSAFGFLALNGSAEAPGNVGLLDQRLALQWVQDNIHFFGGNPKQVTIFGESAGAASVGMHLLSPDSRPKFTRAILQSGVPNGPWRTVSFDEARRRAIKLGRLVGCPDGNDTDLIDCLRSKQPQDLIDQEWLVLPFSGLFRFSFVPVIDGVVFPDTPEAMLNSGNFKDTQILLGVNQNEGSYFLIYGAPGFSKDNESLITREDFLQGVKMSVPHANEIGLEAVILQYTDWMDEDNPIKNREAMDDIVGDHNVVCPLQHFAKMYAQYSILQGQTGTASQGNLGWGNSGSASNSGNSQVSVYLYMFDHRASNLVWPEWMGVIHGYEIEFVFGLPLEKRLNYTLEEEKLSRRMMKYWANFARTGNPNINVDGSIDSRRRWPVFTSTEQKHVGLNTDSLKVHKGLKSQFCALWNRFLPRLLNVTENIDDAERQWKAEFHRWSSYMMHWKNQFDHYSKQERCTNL

Row | Compound | fold change (FC) [1] | Ki (Cholinesterase) [µM] | fold change (FC) [2] | fold change (FC) (Bos taurus) | fold change (FC) [3]
1 | CCCCOP(=O)(OCCCC)Oc1cc(C)c(C)c(C)c1 | 0.09 | 11 | 1.09 | 0.84 | 0.88
2 | CCCCOP(=O)(OCCCC)OCc1ccccc1C | 0.04 | 72 | 0.98 | 0.94 | 0.95
3 | CCCCOP(=O)(OCCCC)OCc1ccccc1 | 0.01 | 2 | 1 | 0.97 | 0.92
4 | CCCCOP(=O)(OCCCC)Oc1ccc(C)c(C)c1 | 0.04 | 9 | 1.04 | 0.94 | 0.93
5 | CCCCOP(=O)(OCCCC)Oc1ccc2ccccc2c1 | 0.01 | 1.9 | 1.05 | 0.76 | 0.8
6 | CCCCOP(=O)(OCCCC)OCCc1ccccc1 | 0.11 | 53 | 1.02 | 0.89 | 0.97
7 | CCCOP(=O)(OCCC)Oc1ccccc1 |  | 45 to 80 |  |  | 
8 | CCCCOP(=O)(OCCCC)OCc1cccc(C)c1 | 0.12 | 24 | 0.86 | 0.94 | 0.95
9 | CCOP(=O)(OCC)Oc1cc(C)cc(C)c1 |  | 583 |  |  | 
10 | CCCCOP(=O)(OCCCC)Oc1cccc(C)c1 | 0.15 | 16 | 0.99 | 0.89 | 0.94
11 | CCCCOP(=O)(OCCCC)Oc1ccc(C)cc1 | 0.02 | 8 | 0.89 | 0.96 | 0.94
12 | CCCCOP(=O)(OCCCC)Oc1ccccc1C | 0.27 | 50 | 0.99 | 0.92 | 0.91
13 | CCCCOP(=O)(OCCCC)OCc1ccc(C)cc1 | 0.04 | 14 | 0.87 | 0.92 | 0.92
14 | CCOP(=O)(OCC)Oc1ccc2ccccc2c1 |  | 147 |  |  | 
15 | CCCCOP(=O)(OCCCC)Oc1ccccc1 |  | 45 to 80 |  |  | 
16 | CCCCOP(=O)(OCCCC)Oc1cccc2ccccc12 | 0.21 | 22 | 1.07 | 0.93 | 0.71
17 | CCCCOP(=O)(OCCCC)Oc1cc(C)cc(C)c1 | 0.01 | 1 | 1 | 0.95 | 0.83
18 | CCCCCOP(=O)(OCCCCC)Oc1ccccc1 |  | 6 |  |  | 
19 | CCOP(=O)(OCC)Oc1ccccc1 [PHOSPHORIC ACID DIETHYL ESTER PHENYL ESTER] |  | 1590 |  |  | 
